# Screens deposited in PubChem by The Scripps Research Institute Molecular Screening Center.
# MC4R ag barr: human MC4R agonism via beta-arrestin; P32245; U2OS MC4R beta-arrestin complementation, luminescence; percent of melanotan II response, DMSO zero; activation, % at 8.9 µM; hit rate 0.98% among 360,000; AID 540308;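 active = activation above a per-plate cutoff, the mean activation of sample wells on that plate plus 3 SD, cut at about 8% in these data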
# TLR9-MyD88 block: inhibitors of human TLR9-MyD88 binding; CHO BLA complementation TLR9-MyD88, CCF4 FRET ratio; inhibition, % at 4.98 µM; hit rate 0.21% among 340,000; AID 504734;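 active = inhibition above the mean over all tested compounds plus 3 SD, cut at about 21% in these data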;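 note: 0% = DMSO only wells and 100% = clavulanate BLA inhibitor control wells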
# NOD2-RIPK2 inh: blocks binding of human NOD2 to RIPK2 | hit rate 0.38% among 360,000 | O43353 | CHO BLA complementation NOD2-RIPK2, CCF4 ratio | inhibition, % at 4.98 µM; in the data active = inhibition above about 21%;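 note: 0% = vehicle only and 100% = reference blocker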
# TLR4 MyD88 comp: TLR4-MyD88 interaction inhibition in cells | O00206+Q99836 | HeLa CL3-4 TLR4/MyD88 BLA complementation, FRET ratio | inhibition, % at 8.4 µM | hit rate 0.18% among 200,000 | AID 861; in the data active = inhibition above about 25%;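 note: 0% = vehicle and 100% = reference inhibitor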
# Target sequence (O00206 whole entry, looked up): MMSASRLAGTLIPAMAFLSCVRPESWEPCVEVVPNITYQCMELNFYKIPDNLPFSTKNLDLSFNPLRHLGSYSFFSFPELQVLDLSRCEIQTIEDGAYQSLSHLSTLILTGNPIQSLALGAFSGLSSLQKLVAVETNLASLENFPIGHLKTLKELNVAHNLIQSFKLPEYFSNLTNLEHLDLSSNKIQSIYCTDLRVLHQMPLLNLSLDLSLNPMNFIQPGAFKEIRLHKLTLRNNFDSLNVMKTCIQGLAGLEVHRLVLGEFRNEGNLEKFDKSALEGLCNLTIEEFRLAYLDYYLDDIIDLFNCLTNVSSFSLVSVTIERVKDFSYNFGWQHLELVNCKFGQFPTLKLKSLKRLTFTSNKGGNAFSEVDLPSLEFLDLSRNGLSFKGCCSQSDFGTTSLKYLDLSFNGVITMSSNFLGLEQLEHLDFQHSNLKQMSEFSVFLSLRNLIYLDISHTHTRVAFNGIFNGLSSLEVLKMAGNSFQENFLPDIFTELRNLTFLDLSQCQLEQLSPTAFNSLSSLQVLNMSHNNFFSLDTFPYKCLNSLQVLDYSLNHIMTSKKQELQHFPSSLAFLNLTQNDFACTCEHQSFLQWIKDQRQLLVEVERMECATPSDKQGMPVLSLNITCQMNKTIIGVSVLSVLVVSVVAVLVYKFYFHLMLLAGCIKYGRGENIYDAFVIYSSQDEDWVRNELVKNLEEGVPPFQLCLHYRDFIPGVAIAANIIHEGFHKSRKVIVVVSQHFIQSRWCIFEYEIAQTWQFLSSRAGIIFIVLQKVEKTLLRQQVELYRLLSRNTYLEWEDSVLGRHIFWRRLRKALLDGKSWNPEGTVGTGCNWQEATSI
# Target sequence (Q99836 whole entry, looked up): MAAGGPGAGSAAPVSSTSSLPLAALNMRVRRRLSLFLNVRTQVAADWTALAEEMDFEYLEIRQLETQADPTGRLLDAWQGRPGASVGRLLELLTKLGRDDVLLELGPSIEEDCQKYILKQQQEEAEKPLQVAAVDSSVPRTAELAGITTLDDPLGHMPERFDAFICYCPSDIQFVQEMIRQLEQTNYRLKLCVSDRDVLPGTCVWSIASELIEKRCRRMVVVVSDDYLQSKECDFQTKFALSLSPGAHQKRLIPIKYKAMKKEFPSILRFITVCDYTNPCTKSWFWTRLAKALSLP
# MC4R antagonist: antagonists of human melanocortin 4 receptor (MC4R); P32245; MC4R-expressing cells, MTII-stimulated cAMP, LANCE TR-FRET; inhibition, % at 6.5 µM; hit rate 0.48% among 360,000; AID 540295;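 active = inhibition above its plate's cutoff, the mean of tested wells on that plate plus 3 SD, cut at about 29% in these data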;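 note: 0% = Melanotan II alone and 100% = Melanotan II plus saturating MCL0020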
#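 system = U2OS cells with stable human MC4R expression | also added = Melanotan II challenge after compound preincubation | dosing = one concentration, 6.5 µM nominal | incubation = compound 30 min, challenge 1 h, detection 1 h | measured by = TR-FRET with Eu-cAMP and labeled anti-cAMP, 671 nm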
# NOD2-RIPK2 conf: confirmation of human NOD2-RIPK2 interaction inhibitors; shares compounds with NOD2-RIPK2 inh; CHO cells, NOD2-RIPK2 BLA complementation, CCF4 FRET; inhibition, % at 4.98 µM; hit rate 70% among 1,200; AID 624370;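 active = mean inhibition across replicates above a set limit taken from the earlier primary screen, cut at about 21% in these data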;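 note: 0% = DMSO-only wells and the high end = clavulanate BLA-blocked wells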
# NOD2 BLA counter: hits BLA reporter in NOD2-RIPK2 inhibitor counterscreen; CHO BLA reporter, CCF4 FRET ratio; shares compounds with NOD2-RIPK2 inh; inhibition, % at 4.98 µM; hit rate 57% among 1,200; AID 624371;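 active = mean inhibition above the low-control mean inhibition plus three low-control SD, cut at about 11% in these data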;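 note: 0% = DMSO only wells and 100% = clavulanate high control wells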
# Starred values were filed as active, the others as inactive; / = not tested or not shown. Rows were chosen to be rich in hits. Some 1.8% of all compounds tested hit in one or more screens of this group.
SMILES,MC4R ag barr,TLR9-MyD88 block,NOD2-RIPK2 inh,TLR4 MyD88 comp,MC4R antagonist,NOD2-RIPK2 conf,NOD2 BLA counter
O=S(=O)(c1cnc(Cl)c(Br)c1)N1CCc2ccccc21,-1,12,27*,/,19,35*,5
CC(=O)Nc1ccc(S(=O)(=O)N2c3ccccc3C(C)=CC2(C)C)cc1,-2,4,23*,-6,-21,22*,-5
Cn1c(CCNC(=O)c2cccs2)nnc1SCC(=O)Nc1nc(-c2ccccc2)cs1,-2,-3,7,2,-1,/,/
O=[N+]([O-])c1ccc(Cl)c(CN2CCN(c3ncc(Cc4ccccc4)cn3)CC2)c1,/,/,-15,/,/,/,/
COc1cccc(-c2cc3nc(-c4ccccc4)cc(N4CCN(C(=O)c5ccoc5)CC4)n3n2)c1,-2,-6,5,/,23,/,/
CCN1CCN(c2ccc(Cl)cc2NC(=O)c2ccc(-n3nc(C)cc3C)cc2)CC1,3,10,5,/,-2,/,/
CCC(=O)N1CCC(C)(C(=O)Nc2ccc3c(c2)OCCO3)C1 (centres undefined),0,/,-7,/,4,/,/
COc1ccc(-c2nnc(SCC(=O)NC3CC3)o2)cc1,-2,2,-6,/,-2,/,/
Nc1nc(=O)n(C2CCCCO2)cc1Br (centres undefined),0,-8,-11,/,-3,/,/
Cc1ccc(-c2csc(NC(=O)CN3CC(C)OC(C)C3)n2)cc1 (centres undefined),-1,-9,-6,/,0,/,/
Cc1cccc(C(=O)Nc2ccc(C(=O)/C=C/c3ccncc3)cc2)c1,-3,9,56*,/,7,76*,2
COc1cccc(Nc2nc(-c3sc(N)nc3C)cs2)c1,4,-3,-9,11,16,/,/
Cc1[nH]c2ccccc2c1C1=CC(=O)C=CC1=O,-3,16,45*,/,20,62*,13*
CCOc1ccc(CNC(=O)C2CCN(c3nnc(C)c4c(C)n(-c5ccc(C)cc5)nc34)CC2)cc1,8,7,36*,/,-3,48*,19*
COc1ccc(NC(=O)C(C2CC2)n2c(=O)c(-c3cc4ccccc4[nH]3)nc3ccccc32)cc1 (centres undefined),/,/,46*,/,/,40*,67*
CC(=O)OCC(O)C1(O)CCC2C3CCC4=CC(=O)CCC4(C)C3C(O)CC21C (centres undefined),1,/,-5,/,5,/,/
COc1ccc(-c2cc(C(=O)Nc3ccc(C)cc3)no2)cc1,1,-3,-11,0,15,/,/
CC(=O)Nc1ccc(S(=O)(=O)Nc2nc3ccccc3nc2Nc2ccc3ccccc3c2)cc1,3,4,22*,-10,3,-5,-2
CNC[C@@H](CC1CCCCC1)NC[C@H](CC(C)C)NCCc1cccc(C(F)(F)F)c1,6,-5,21*,/,3,28*,6
COc1ccc(NC(=O)C(c2ccc(C(F)(F)F)cc2)n2c(=O)c(-c3cc4ccccc4[nH]3)nc3ccccc32)cc1 (centres undefined),/,/,41*,/,/,38*,64*
Cc1cc(OCCn2cc(/C(N)=N/O)c3ccccc32)ccc1Cl,8.8*,4,23*,-15,-4,11,8
O=C(COC(=O)c1ccc(NS(=O)(=O)c2cccs2)cc1O)NCc1ccccc1,0,1,5,-1,-2,/,/
CN(C)c1ccc(/C=C2\SC(=O)N(CCc3nnc(N)s3)C2=O)cc1,2,5,24*,/,-14,22*,13*
Cc1ccc(S(=O)(=O)NCCN2CCOCC2)c(C)c1C,1,-3,72*,-8,9,-6,-7
CCOc1ccc(-c2c(C(=O)N/N=C/c3cccc(Br)c3)nnn2-c2nonc2N)cc1,2,4,-19,/,11,/,/
SMILES,MC4R ag barr,TLR9-MyD88 block,NOD2-RIPK2 inh,TLR4 MyD88 comp,MC4R antagonist,NOD2-RIPK2 conf,NOD2 BLA counter
COc1ccccc1OCCn1cc(/C=C(\C#N)C(=O)NCc2cccs2)c2ccccc21,-2,0,29*,8,3,-8,0
COC(=O)Cn1c(O)c(N=NC(=O)CNC(=O)c2ccncc2)c2ccccc21,2,-9,-5,/,4,/,/
Cc1ccccc1C(=O)NNC(=O)Cc1ccccc1,-1,-6,-1,9,6,/,/
O=C(/C=C/c1ccccc1)NC(=S)Nc1ccc2c3c(cccc13)CC2,-2,-12,-8,2,1,/,/
COc1ccc(C(=O)/C=C2/C(=O)Nc3ccccc32)cc1,1,-1,33*,/,11,10,-2
C#CCNC(=O)C1=C[C@@H](c2ccc(C#C)cc2)C[C@@H](OCc2ccc(CO)cc2)O1,1,-4,5,/,10,/,/
CCOCCCNC(=O)c1ccc2c(c1)N=C(CC)c1cc(Br)ccc1S2,-1,-2,28*,3,-18,7,0
Cc1ccc(CNS(=O)(=O)c2c(C(=O)N3CCCCCC3)c(C)n(C)c2C)cc1,-1,3,54*,/,4,-1,0
COc1ccc(-n2nc3c(N4CCC(C(=O)NCc5cccc(C)c5)CC4)nnc(C)c3c2C)cc1,7,6,13,/,7,/,/
CCN(C(=O)COC(=O)/C=C/c1ccccc1)C1CCCCC1,-2,5,3,-4,12,/,/
CCOC(=O)c1c(SCCN2CCCC2)n(-c2ccccc2)c(=S)n(-c2ccccc2)c1=O,-1,8,89*,/,22,86*,5
Cc1ccc(S(=O)(=O)Nc2cccc3cccnc23)cc1,-2,36*,38*,17,-4,59*,25*
CCCCCC[n+]1ccccc1/C=C/c1ccc(N(C)C)cc1,1,/,33*,/,-12,41*,41*
O=C(/C=C/c1cccnc1)/C=C/c1cccnc1,-3,7,23*,/,1,48*,4
CCN(CC)c1ccc2c(C)c(-c3ccc(N)cc3)c(=O)oc2c1,3,12,27*,15,18,24*,33*
CCN(CC)c1ccc(/C=C2\SC(=O)N(C(C)C)C2=O)o1,-2,/,56*,/,9,12,10*
Cc1ccc(-n2nc3c(N4CCC(C(=O)NCc5ccccc5C)CC4)nnc(C)c3c2C)cc1,9.6*,6,24*,/,10,36*,7
